Values belong to the molecule of their own block, whether it stands above or below them. Activity calls are given as the source filed them. The calls are words filed in the database; no cut-off is given here.
Assays:
[1] = target: T1, Protein-serine O-palmitoleoyltransferase porcupine (Mus musculus, UniProt Q9JJJ7); test: Inhibition of porcupine in mouse L Wnt3A cells co-cultured with HEK293 cells after 48 hrs by Super-top flash reporter gene assay; assay type: cell-based
T1 sequence (Q9JJJ7 whole entry): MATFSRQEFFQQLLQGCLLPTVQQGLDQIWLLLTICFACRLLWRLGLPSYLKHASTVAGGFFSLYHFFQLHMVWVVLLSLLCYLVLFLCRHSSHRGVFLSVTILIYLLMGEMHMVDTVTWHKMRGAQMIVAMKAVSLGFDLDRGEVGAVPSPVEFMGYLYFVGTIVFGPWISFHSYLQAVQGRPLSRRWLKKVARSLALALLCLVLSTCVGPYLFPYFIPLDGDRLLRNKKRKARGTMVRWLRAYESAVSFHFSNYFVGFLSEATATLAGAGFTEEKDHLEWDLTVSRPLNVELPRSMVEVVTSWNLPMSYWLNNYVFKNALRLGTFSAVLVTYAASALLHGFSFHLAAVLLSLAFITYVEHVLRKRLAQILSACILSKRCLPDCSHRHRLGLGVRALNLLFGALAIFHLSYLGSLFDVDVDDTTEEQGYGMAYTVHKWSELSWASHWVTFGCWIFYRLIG
Method in brief: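 Readout was luminescence inhibition in a co-culture of Wnt-producing LWnt3A cells with Wnt-responding HEK293 cells. Values are geometric means of at least two runs ± SEM, with a reference inhibitor run as a standard in every assay.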

[2] = target: T2, Protein-serine O-palmitoleoyltransferase porcupine (Homo sapiens) (UniProt Q9H237); test: Inhibition of porcupine in HEK293T cells transfected with pLibin-WNT3A plasmid assessed as reduction in Wnt3A secretion into cell culture medium at 0.1 uM after 48 hrs by Western blot method; assay type: cell-based; settings: HEK-293T
T2 sequence (whole entry): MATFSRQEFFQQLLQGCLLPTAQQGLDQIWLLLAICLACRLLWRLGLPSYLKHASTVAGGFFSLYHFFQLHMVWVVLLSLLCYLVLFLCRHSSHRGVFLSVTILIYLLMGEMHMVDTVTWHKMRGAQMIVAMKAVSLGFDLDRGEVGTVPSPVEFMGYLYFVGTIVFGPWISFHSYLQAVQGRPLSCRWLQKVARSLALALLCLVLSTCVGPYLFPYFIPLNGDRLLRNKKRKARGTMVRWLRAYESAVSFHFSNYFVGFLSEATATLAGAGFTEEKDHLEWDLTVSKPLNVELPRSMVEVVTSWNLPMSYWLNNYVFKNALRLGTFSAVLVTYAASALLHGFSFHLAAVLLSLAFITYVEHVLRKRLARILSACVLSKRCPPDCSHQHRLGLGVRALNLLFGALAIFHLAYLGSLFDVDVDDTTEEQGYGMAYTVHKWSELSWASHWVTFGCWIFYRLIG
Method in brief: (§1)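 Cells were HEK293T transfected with pLinbin-Wnt3A plasmid or vehicle control, then exposed to compound (0.1 µM) or left untreated. After 48 h, Western blot was run on both the cell lysate and the culture medium to follow Wnt3A.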

[3] = Solubility of the compound in FaSSIF at pH 6.5 at 4 mg/ml by LC-MS/MS analysis; assay type: physicochemical
Method in brief: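 HCl salt suspended at 4 mg/mL in FaSSIF (pH 6.5), shaken 1 h, then equilibrated overnight at room temperature. After centrifugation, supernatant concentration was measured by LC-MS/MS.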

CYP1A2 = target: T3, CYP1A2 (Homo sapiens, UniProt P05177); test: Inhibition of CYP1A2 in human liver microsomes at 10 uM preincubated for 10 mins followed by NADPH addition measured after 10 mins by LC-MS/MS analysis; assay type: ADME
T3 sequence (P05177 whole entry): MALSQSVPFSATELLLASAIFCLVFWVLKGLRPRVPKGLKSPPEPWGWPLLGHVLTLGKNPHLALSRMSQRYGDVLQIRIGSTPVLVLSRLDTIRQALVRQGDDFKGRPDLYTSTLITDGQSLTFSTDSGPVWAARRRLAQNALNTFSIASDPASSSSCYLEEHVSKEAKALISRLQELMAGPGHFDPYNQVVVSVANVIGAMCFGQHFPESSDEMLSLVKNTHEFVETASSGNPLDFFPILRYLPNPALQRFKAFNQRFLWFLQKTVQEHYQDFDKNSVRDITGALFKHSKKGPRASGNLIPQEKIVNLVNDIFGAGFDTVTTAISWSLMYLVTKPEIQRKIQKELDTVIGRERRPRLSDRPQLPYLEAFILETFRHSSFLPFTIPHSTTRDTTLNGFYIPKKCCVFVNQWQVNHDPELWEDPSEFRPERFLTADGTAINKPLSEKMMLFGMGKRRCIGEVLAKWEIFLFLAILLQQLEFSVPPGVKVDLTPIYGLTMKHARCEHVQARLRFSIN

[4] = Metabolic stability in rat plasma assessed as remaining compound levels at 1 uM after 8 hrs by LC-MS/MS analysis; assay type: ADME, cell-free; settings: read-out: Stability
[5] = Intrinsic clearance in human liver microsomes at 1 uM preincubated for 10 mins followed by NADPH addition measured for 30 to 60 mins by LC-MS/MS analysis; assay type: ADME; settings: read-out: CLH
[6] = Chemical stability in simulated gastric fluid assessed as remaining compound levels at 200 uM at 40 degC after 24 hrs by HPLC method; assay type: ADME; settings: read-out: Stability
Method in brief: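 Test compound held at 200 µM in simulated gastric fluid, 40 °C for 24 h; remaining compound then assessed.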

[7] = Half life in rat liver microsomes at 1 uM preincubated for 10 mins followed by NADPH addition measured for 30 to 60 mins by LC-MS/MS analysis; assay type: ADME
CYP3A4 = CYP3A4 (Homo sapiens, UniProt P08684); test: Inhibition of CYP3A4 in human liver microsomes at 10 uM using midazolam as substrate preincubated for 10 mins followed by NADPH addition measured after 10 mins by LC-MS/MS analysis; assay type: ADME; settings: probe midazolam
CYP3A4, sequence (P08684 whole entry): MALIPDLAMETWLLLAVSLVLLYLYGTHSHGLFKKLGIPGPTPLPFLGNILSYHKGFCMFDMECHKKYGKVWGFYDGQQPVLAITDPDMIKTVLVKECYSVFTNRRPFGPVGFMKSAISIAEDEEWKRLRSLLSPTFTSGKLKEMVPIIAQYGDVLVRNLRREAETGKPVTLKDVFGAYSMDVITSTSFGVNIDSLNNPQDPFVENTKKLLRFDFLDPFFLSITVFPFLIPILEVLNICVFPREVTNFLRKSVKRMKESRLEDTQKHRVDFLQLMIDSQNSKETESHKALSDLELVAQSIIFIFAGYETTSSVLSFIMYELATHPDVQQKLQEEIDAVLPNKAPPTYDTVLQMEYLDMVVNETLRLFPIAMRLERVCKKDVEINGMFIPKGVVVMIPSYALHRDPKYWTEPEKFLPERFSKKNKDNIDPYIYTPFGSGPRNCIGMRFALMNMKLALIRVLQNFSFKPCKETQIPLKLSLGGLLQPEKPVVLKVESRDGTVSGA

CYP2C19 = CYP2C19 (Homo sapiens, UniProt P33261); test: Inhibition of CYP2C19 in human liver microsomes at 10 uM preincubated for 10 mins followed by NADPH addition measured after 10 mins by LC-MS/MS analysis; assay type: ADME
CYP2C19, sequence (P33261 whole entry): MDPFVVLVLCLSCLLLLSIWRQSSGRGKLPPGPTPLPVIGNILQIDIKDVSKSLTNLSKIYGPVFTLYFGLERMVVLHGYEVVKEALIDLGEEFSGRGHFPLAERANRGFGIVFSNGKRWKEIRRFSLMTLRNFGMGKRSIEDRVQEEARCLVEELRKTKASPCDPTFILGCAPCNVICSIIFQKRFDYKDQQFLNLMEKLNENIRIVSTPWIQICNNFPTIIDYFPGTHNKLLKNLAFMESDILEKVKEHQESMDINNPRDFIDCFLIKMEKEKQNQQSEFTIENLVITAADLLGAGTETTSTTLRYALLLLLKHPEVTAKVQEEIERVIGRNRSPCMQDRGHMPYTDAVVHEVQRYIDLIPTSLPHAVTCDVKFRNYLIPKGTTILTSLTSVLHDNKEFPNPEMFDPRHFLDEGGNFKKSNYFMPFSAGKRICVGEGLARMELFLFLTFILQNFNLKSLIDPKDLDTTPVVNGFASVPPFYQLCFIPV

CYP2C9 = CYP2C9 (Homo sapiens, UniProt P11712); test: Inhibition of CYP2C9 in human liver microsomes at 10 uM preincubated for 10 mins followed by NADPH addition measured after 10 mins by LC-MS/MS analysis; assay type: ADME
CYP2C9, sequence (P11712 whole entry): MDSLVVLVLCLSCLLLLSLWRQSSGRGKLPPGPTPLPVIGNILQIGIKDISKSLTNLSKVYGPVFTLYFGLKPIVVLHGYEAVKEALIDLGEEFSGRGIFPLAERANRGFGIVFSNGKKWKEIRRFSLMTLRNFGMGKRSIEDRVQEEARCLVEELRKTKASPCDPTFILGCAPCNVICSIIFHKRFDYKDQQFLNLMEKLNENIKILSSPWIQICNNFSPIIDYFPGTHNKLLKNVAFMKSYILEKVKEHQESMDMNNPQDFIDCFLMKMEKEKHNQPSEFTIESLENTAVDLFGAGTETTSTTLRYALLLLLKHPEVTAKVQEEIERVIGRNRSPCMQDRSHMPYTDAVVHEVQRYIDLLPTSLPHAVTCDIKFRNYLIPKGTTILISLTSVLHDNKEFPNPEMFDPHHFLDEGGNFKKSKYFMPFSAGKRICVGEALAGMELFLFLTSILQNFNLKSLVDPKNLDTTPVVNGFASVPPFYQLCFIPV

[8] = Half life in mouse liver microsomes at 1 uM preincubated for 10 mins followed by NADPH addition measured for 30 to 60 mins by LC-MS/MS analysis; assay type: ADME
[9] = Intrinsic clearance in mouse liver microsomes at 1 uM preincubated for 10 mins followed by NADPH addition measured for 30 to 60 mins by LC-MS/MS analysis; assay type: ADME; settings: read-out: CLH
[10] = Intrinsic clearance in rat liver microsomes at 1 uM preincubated for 10 mins followed by NADPH addition measured for 30 to 60 mins by LC-MS/MS analysis; assay type: ADME; settings: read-out: CLH
[11] = Half life in human liver microsomes at 1 uM preincubated for 10 mins followed by NADPH addition measured for 30 to 60 mins by LC-MS/MS analysis; assay type: ADME
CYP2D6 = CYP2D6 (Homo sapiens, UniProt P10635); test: Inhibition of CYP2D6 in human liver microsomes at 10 uM using dextromethorphan as substrate preincubated for 10 mins followed by NADPH addition measured after 10 mins by LC-MS/MS analysis; assay type: ADME; settings: probe dextromethorphan
CYP2D6, sequence (P10635 whole entry): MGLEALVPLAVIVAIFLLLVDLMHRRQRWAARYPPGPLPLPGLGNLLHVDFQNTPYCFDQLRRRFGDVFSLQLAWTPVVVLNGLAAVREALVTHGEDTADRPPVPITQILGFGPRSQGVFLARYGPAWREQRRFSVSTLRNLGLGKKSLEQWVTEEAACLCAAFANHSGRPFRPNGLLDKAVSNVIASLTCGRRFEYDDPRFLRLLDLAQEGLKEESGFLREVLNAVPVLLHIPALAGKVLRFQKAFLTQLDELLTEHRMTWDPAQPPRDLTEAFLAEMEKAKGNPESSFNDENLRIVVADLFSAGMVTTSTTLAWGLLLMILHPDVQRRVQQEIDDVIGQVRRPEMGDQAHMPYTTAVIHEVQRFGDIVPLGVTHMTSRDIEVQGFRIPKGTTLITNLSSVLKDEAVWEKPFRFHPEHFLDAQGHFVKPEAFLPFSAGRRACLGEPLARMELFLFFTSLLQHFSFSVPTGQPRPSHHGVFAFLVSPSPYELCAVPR

[12] = Effect on Wnt3A level in HEK293T cells transfected with pLibin-WNT3A plasmid at 0.1 uM after 48 hrs by Western blot method; assay type: ADME, cell-based; settings: human, hek-293t; method in brief: as §1

IC50 [1]: 35 nM
Structure (SMILES): Cc1cc(-c2ccc(CNC(=O)c3ccc4c(c3)Cc3ccccc3-4)cc2)ccn1

inhibition [2]: Active
Structure (SMILES): Cc1cc(-c2ccc(CNC(=O)c3ccc4c(c3)[nH]c3ccccc34)cc2)ccn1 [listing 1 of 2 here]

solubility [3]: 0.16 µM
Structure (SMILES): Cc1cc(-c2ccc(CNC(=O)c3ccc4c(c3)[nH]c3ccccc34)cc2)ccn1.Cl

IC50 [1]: 16 nM
Structure (SMILES): Cc1cc(-c2ncc(CNC(=O)c3ccc4c(c3)C(F)(F)c3ccccc3-4)cc2F)ccn1

IC50 [1]: 9.2 nM
Structure (SMILES): Cc1cc(-c2ncc(CNC(=O)c3ccc4c(c3)Cc3ccccc3-4)cc2F)ccn1

inhibition at 10 min, 10 µM (CYP1A2): 64% | remaining at 8 h, 1 µM [4]: 100% | CLint scaled at 1 µM [5]: 59 mL/min/kg | remaining at 24 h, 200 µM [6]: 100% | half-life at 1 µM [7]: 4.62 h | inhibition at 10 min, 10 µM (CYP3A4): 7% | inhibition at 10 min, 10 µM (CYP2C19): 8% | inhibition at 10 min, 10 µM (CYP2C9): -22% | half-life at 1 µM [8]: 0.717 h | CLint scaled at 1 µM [9]: 141 mL/min/kg | CLint scaled at 1 µM [10]: 7 mL/min/kg | half-life at 1 µM [11]: 0.5 h | inhibition at 10 min, 10 µM (CYP2D6): 9% | IC50 [1]: 7.5 nM
Structure (SMILES): Cc1cc(-c2ccc(CNC(=O)c3ccc4c(c3)[nH]c3ccccc34)cc2)ccn1 [listing 2 of 2 here]
Activity [12]: Non-Toxic

IC50 [1]: > 1000 nM
Structure (SMILES): Cc1cc(-c2ccc(CNC(=O)c3ccc4c5ccccc5n(C)c4c3)cc2)ccn1

IC50 [1]: 60 nM
Structure (SMILES): Cc1cc(-c2ccc(CNC(=O)c3ccc4c(c3)C(F)(F)c3ccccc3-4)cc2)ccn1

IC50 [1]: 85 nM
Structure (SMILES): Cc1cc(-c2ccc(CNC(=O)c3ccc4c(c3)C(=O)c3ccccc3-4)cc2)ccn1

IC50 [1]: 1 nM
Structure (SMILES): Cc1cc(-c2ccc(CNC(=O)c3ccc(-c4ccccc4)cc3)cc2)ccn1

IC50 [1]: 9.1 nM
Structure (SMILES): Cc1cc(-c2ccc(CNC(=O)c3ccc4c(c3)oc3ccccc34)cc2)ccn1

Further lines, the molecule ahead of its results:

Structure (SMILES): Cc1cn(-c2ccc(CNC(=O)c3ccc4c(c3)[nH]c3ccccc34)cc2)cn1
IC50 [1]: 119 nM

Structure (SMILES): Cc1cc(-c2ncc(CNC(=O)c3ccc4c(c3)oc3ccccc34)cc2F)ccn1
IC50 [1]: 3.1 nM

Structure (SMILES): Cc1cc(-c2ncc(CNC(=O)c3ccc4c(c3)C(=O)c3ccccc3-4)cc2F)ccn1
IC50 [1]: 44 nM

Structure (SMILES): Cc1cc(-c2ncc(CNC(=O)c3ccc4c(c3)[nH]c3ccccc34)cc2C)ccn1
IC50 [1]: 10 nM

Structure (SMILES): Cc1cc(-c2ccc(CNC(=O)c3ccc4c(c3)[nH]c3ccccc34)nc2)ccn1
IC50 [1]: 18 nM

Structure (SMILES): O=C(NCc1ccc(-c2ccncc2)cc1)c1ccc2c(c1)[nH]c1ccccc12
IC50 [1]: 18 nM

Structure (SMILES): O=C(NCc1ccc2c(c1)oc1ccccc12)c1ccc(-c2cnccn2)cc1
IC50 [1]: 701 nM

Structure (SMILES): Cc1cc(-c2ncc(CNC(=O)c3ccc4c(c3)[nH]c3ccccc34)cc2F)ccn1 [listing 1 of 2 here]
inhibition [2]: Active

Structure (SMILES): Cc1cc(-c2ncc(CC(=O)Nc3ccc(-c4cnccn4)cn3)cc2C)ccn1 [WNT-974]
remaining at 8 h, 1 µM [4]: 100% | CLint scaled at 1 µM [5]: 2 mL/min/kg | remaining at 24 h, 200 µM [6]: 66% | inhibition [2]: Active | half-life at 1 µM [7]: 12.8 h | half-life at 1 µM [8]: 4.62 h | CLint scaled at 1 µM [9]: 22 mL/min/kg | CLint scaled at 1 µM [10]: 3 mL/min/kg | half-life at 1 µM [11]: 9.35 h | IC50 [1]: 0.9 nM | Activity [12]: Non-Toxic

Structure (SMILES): Cc1cc(-c2ncc(CNC(=O)c3ccc4c(c3)[nH]c3ccccc34)cc2F)ccn1 [listing 2 of 2 here]
inhibition at 10 min, 10 µM (CYP1A2): 73% | remaining at 8 h, 1 µM [4]: 100% | CLint scaled at 1 µM [5]: 57 mL/min/kg | remaining at 24 h, 200 µM [6]: 100% | half-life at 1 µM [7]: 1.33 h | inhibition at 10 min, 10 µM (CYP3A4): 69% | inhibition at 10 min, 10 µM (CYP2C19): 59% | inhibition at 10 min, 10 µM (CYP2C9): 31% | half-life at 1 µM [8]: 0.917 h | CLint scaled at 1 µM [9]: 109 mL/min/kg | CLint scaled at 1 µM [10]: 24 mL/min/kg | half-life at 1 µM [11]: 0.517 h | inhibition at 10 min, 10 µM (CYP2D6): 37% | IC50 [1]: 0.5 nM | Activity [12]: Non-Toxic

Structure (SMILES): O=C(NCc1ccc2c(c1)Cc1ccccc1-2)c1ccc(-c2cnccn2)cc1
IC50 [1]: > 1000 nM

Structure (SMILES): Cc1cc(-c2ncc(CNC(=O)c3ccc4c5ccccc5n(C)c4c3)cc2F)ccn1
IC50 [1]: 175 nM

Structure (SMILES): O=C(NCc1ccc2cnccc2c1)c1ccc2c(c1)[nH]c1ccccc12
IC50 [1]: 207 nM

Structure (SMILES): O=C(NCc1ccc(-n2ccnc2)cc1)c1ccc2c(c1)[nH]c1ccccc12
IC50 [1]: 314 nM

Structure (SMILES): O=C(NCc1ccc2c(c1)Cc1ccccc1-2)c1ccc(-c2ccccc2)cc1
IC50 [1]: > 1000 nM

Structure (SMILES): Cn1nccc1-c1ccc(CNC(=O)c2ccc3c(c2)[nH]c2ccccc23)cc1
IC50 [1]: 130 nM

Structure (SMILES): Cc1cc(-c2ccc(CNC(=O)c3ccc4c(c3)[nH]c3ccccc34)cn2)ccn1
IC50 [1]: 6.2 nM

Structure (SMILES): Cc1cc(-c2ncc(CNC(=O)c3ccc4c(c3)[nH]c3ccccc34)cc2F)ccn1.Cl
solubility [3]: 1.24 µM

Structure (SMILES): N#Cc1ccc2cc(CNC(=O)c3ccc4c(c3)[nH]c3ccccc34)ccc2c1
IC50 [1]: 13 nM
